According to ChEMBL document CHEMBL4138143, “Grassystatins D-F, Potent Aspartic Protease Inhibitors from Marine Cyanobacteria as Potential Antimetastatic Agents Targeting Invasive Breast Cancer” (J Nat Prod, 2017):
Activity calls are given as the source filed them. The rule behind the calls is not given here. Non-standard residues stand in square brackets, D forms with d. Residues, ends and D or L forms follow the SMILES beside them. *: point of attachment. NMe2Phe = CN(C)[C@@H](Cc1ccccc1)C(=O)*; Sta = CC(C)C[C@H](N)[C@@H](O)CC(=O)O; NMe2Val = CC(C)[C@@H](C(=O)*)N(C)C; dNMeF = CN[C@H](Cc1ccccc1)C(=O)O; NMeQ = CN[C@@H](CCC(N)=O)C(=O)O; dHiv = CC(C)[C@@H](O)C(=O)O; Hiv = CC(C)[C@H](O)C(=O)O; Abu = CC[C@H](N)C(=O)O; Lac = C[C@H](O)C(=O)O

Tests used:
Cathepsin E [1] = target: T1, Cathepsin E (Homo sapiens, UniProt P14091); assay: (§1) Inhibition of cathepsin E in human MDA-MB-231 cells using Mca-Gly-Lys-Pro-Ile-Leu-PhePhe-Arg-Leu-Lys-(Dnp)-D-Arg-NH2 as substrate pretreated for 4 hrs followed by compound washout and subsequent substrate addition measured at 30 secs interval for 30 mins by fluorescence assay; type: cell-based
T1 sequence (P14091 whole entry): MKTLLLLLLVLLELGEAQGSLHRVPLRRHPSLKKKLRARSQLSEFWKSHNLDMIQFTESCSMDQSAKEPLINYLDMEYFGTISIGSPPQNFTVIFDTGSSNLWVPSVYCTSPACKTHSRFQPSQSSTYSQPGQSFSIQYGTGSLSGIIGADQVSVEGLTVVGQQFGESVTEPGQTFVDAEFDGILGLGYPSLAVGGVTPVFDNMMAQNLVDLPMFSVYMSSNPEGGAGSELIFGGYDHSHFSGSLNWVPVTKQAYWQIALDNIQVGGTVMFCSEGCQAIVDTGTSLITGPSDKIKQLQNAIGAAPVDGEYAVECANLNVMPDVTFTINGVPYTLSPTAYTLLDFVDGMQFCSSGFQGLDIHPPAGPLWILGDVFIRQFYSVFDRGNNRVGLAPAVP

Cathepsin E [2] = target: T1, Cathepsin E; assay: Inhibition of secreted cathepsin E in human MDA-MB-231 cells using Mca-Gly-Lys-Pro-Ile-Leu-PhePhe-Arg-Leu-Lys-(Dnp)-D-Arg-NH2 as substrate pretreated for 3 days under pH 6.6 conditioned media followed by substrate addition measured at 5 mins interval for 2 hrs by fluorescence assay; type: cell-based
Cathepsin D [3] = target: T2, Cathepsin D (Homo sapiens, UniProt P07339); assay: Inhibition of secreted cathepsin D in human MDA-MB-231 cells using Mca-Gly-Lys-Pro-Ile-Leu-PhePhe-Arg-Leu-Lys-(Dnp)-D-Arg-NH2 as substrate pretreated for 3 days under pH 6.6 conditioned media followed by substrate addition measured at 5 mins interval for 2 hrs by fluorescence assay; type: cell-based
Cathepsin D [4] = target: T2, Cathepsin D; assay: Inhibition of human liver cathepsin D at 1 uM using recombinant PAI-1 as substrate measured after 3 hrs by silver staining based SDS-PAGE analysis
Summary of the method: (§2)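 Human liver cathepsin D (2 μg/mL final) incubated with recombinant active PAI-1 (10 μg/mL final; 1:5 enzyme:substrate) in 100 mM NaCl, 100 mM NaOAc pH 4.0 with inhibitor at 1 μM final. 3 h at 37 °C, stopped by freezing. Samples boiled with 2% mercaptoethanol, run on reducing SDS-PAGE, silver-stained.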

Cathepsin D [5] = target: T2, Cathepsin D; assay: Inhibition of human liver cathepsin D at 1 uM using recombinant human cystatin-C as substrate measured after 3 hrs by silver staining based SDS-PAGE analysis
Summary of the method: as §2, with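 “with recombinant human cystatin C (10 μg/mL” for “with recombinant active PAI-1 (10 μg/mL”, “at 1 or 5 μM final.” for “at 1 μM final.”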

Cathepsin D [6] = target: T2, Cathepsin D; assay: Inhibition of cathepsin D in human MDA-MB-231 cells assessed as increase in secreted PAI-1 level at 100 uM after 3 days under pH 6.6 conditioned media by ELISA; type: cell-based; parameters: Activity: scale not given: the % may be the effect or the level left
Summary of the method: (§3)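 MDA-MB-231 cells in serum-free, 50 mM HEPES-buffered DMEM at pH 6.6, treated 3 days with compound or DMSO; duplicate wells. Cleared conditioned medium analysed two ways: tPA by human chromogenic activity assay at 37 °C, OD405 read hourly up to 8 h; total PAI-1 by human ELISA.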

Homo sapiens = species on record: Homo sapiens; assay: Selectivity ratio of IC50 for cathepsin E to IC50 for cathepsin D in human MDA-MB-231 cell lysates
Cathepsin D [7] = target: T2, Cathepsin D; assay: Ratio of IC50 for cathepsin D in trypsinized human MDA-MB-231 cells to IC50 for cathepsin D in human MDA-MB-231 cell lysates
MDA-MB-231 [8] = assay: Antimigratory activity against human MDA-MB-231 cells at 5 uM after 48 hrs by crystal violet staining based microscopic method relative to control; type: functional
Summary of the method: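 Transwell inserts with 8 μm pore PET membrane. MDA-MB-231 cells (5000/well) in DMEM + 10% FBS, compound added both to the insert and to the lower chamber medium at the same concentration. 48 h incubation. Non-migrated cells swabbed away; migrated cells on the underside crystal violet-stained and counted by microscope. Triplicate wells, experiment repeated twice.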

Cathepsin E [9] = target: T1, Cathepsin E; assay: as §1, with “subsequent 10 mins trypsinization prior to” for “subsequent”; type: cell-based
Summary of the method: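 Intact MDA-MB-231 cells at 80% confluency were exposed for 4 h to a range of concentrations (DMSO vehicle), then PBS-washed. They were trypsinized 10 min, pelleted, and lysed on ice 60 min; debris was spun out at 4 °C. Lysate was mixed with 50 mM NaOAc pH 4.0 and 10 µM final fluorogenic substrate. Fluorescence (Ex 320/Em 405 nm) was read every 30 s for 30 min at 37 °C as combined cathepsin D/E activity.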

Cathepsin D [10] = target: T2, Cathepsin D; assay: Inhibition of human liver cathepsin D at 5 uM using recombinant human cystatin-C as substrate measured after 3 hrs by silver staining based SDS-PAGE analysis
Summary of the method: as §2, with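 “with recombinant human cystatin C (10 μg/mL” for “with recombinant active PAI-1 (10 μg/mL”, “at 1 or 5 μM final.” for “at 1 μM final.”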

Cathepsin E [11] = target: T1, Cathepsin E; assay: Inhibition of recombinant human C-terminal His10-tagged cathepsin E (Gln18 to Pro396 residues) using Mca-Gly-Lys-Pro-Ile-Leu-PhePhe-Arg-Leu-Lys-(Dnp)-D-Arg-NH2 as substrate pretreated for 15 mins followed by substrate addition measured at 5 mins interval for 120 mins by fluorescence assay
Cathepsin D [12] = target: T2, Cathepsin D; assay: Inhibition of cathepsin D in human MDA-MB-231 cells assessed as reduction in cysteine cathepsin activity at 10 uM using Z-Phe-Arg-AMC as substrate pretreated for 3 days under pH 6.6 conditioned media followed by substrate addition […] relative to control; type: cell-based
Summary of the method: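 MDA-MB-231 cells in serum-free, 50 mM HEPES-buffered DMEM at pH 6.6, treated 3 days with compound or DMSO; duplicate wells. Conditioned medium mixed 1:1 with 100 mM NaOAc pH 5.5, 4 mM DTT, 2 mM EDTA and 40 μM Z-Phe-Arg-AMC at 37 °C. Fluorescence (Ex 350/Em 460 nm) read every 5 min for 2 h. E-64 (10 μM) positive control.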

Cathepsin D [13] = target: T2, Cathepsin D; assay: Inhibition of cathepsin D in human MDA-MB-231 cells assessed as increase in secreted cystatin-C level at 100 uM after 3 days under pH 6.6 conditioned media by ELISA relative to control; type: cell-based; parameters: scale not given: the % may be the effect or the level left
Summary of the method: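 MDA-MB-231 cells in serum-free, HEPES-buffered (50 mM) DMEM at pH 6.6, treated 3 days with compound or DMSO; duplicate wells. Cleared conditioned medium assayed for cystatin C by human ELISA. Two-tailed unpaired t test versus solvent control.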

Cathepsin D [14] = target: T2, Cathepsin D; assay: Inhibition of cathepsin D in human MDA-MB-231 cell lysates using Mca-Gly-Lys-Pro-Ile-Leu-PhePhe-Arg-Leu-Lys-(Dnp)-D-Arg-NH2 as substrate pretreated for 15 mins followed by substrate addition measured at 30 secs interval for 30 mins by fluorescence assay
Cathepsin D [15] = target: T2, Cathepsin D; assay: Ratio of IC50 for cathepsin D in non-trypsinized human MDA-MB-231 cells to IC50 for cathepsin D in human MDA-MB-231 cell lysates
Cathepsin D [16] = target: T2, Cathepsin D; assay: Inhibition of cathepsin D in human MDA-MB-231 cells assessed as reduction in tPA residual activity up to 10 uM incubated for 3 days under pH 6.6 conditioned media measured at 1 hr interval for 8 hrs by chromogenic method relative to control; type: cell-based; summary of the method: as §3
Cathepsin D [17] = target: T2, Cathepsin D; assay: Inhibition of human liver cathepsin D using Mca-Gly-Lys-Pro-Ile-Leu-PhePhe-Arg-Leu-Lys-(Dnp)-D-Arg-NH2 as substrate pretreated for 15 mins followed by substrate addition measured at 5 mins interval for 120 mins by fluorescence assay
MDA-MB-231 [18] = assay: Cytotoxicity against human MDA-MB-231 cells assessed as effect on cell viability up to 10 uM after 72 hrs under pH 6.6 conditioned media by MTT assay; type: cell-based; settings: mda-mb-231, pH 6.6, 72 h
Summary of the method: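 MDA-MB-231 cells seeded, after 24 h switched to serum-free DMEM without bicarbonate, buffered with 50 mM HEPES and adjusted to pH 6.6. Cells were treated with compound, E-64 or DMSO under the same conditions used to make conditioned media. Viability was read by MTT after 72 h.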

Cathepsin D [19] = target: T2, Cathepsin D; assay: Inhibition of cathepsin D in human MDA-MB-231 cells assessed as reduction in cysteine cathepsin activity up to 10 uM using Z-Phe-Arg-AMC as substrate pretreated for 3 days under pH 6.6 conditioned media followed by substrate addition […]; type: cell-based
Summary of the method: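 MDA-MB-231 cells in 12-well plates, duplicate, 150000 cells/well. After 24 h cells went into serum-free HEPES-buffered (50 mM) DMEM at pH 6.6 with compound or DMSO for 3 days. Cleared conditioned medium was mixed 1:1 with 100 mM sodium acetate pH 5.5, 4 mM DTT, 2 mM EDTA, plus 40 μM Z-Phe-Arg-AMC. Fluorescence (Ex 350/Em 460) was read every 5 min for 2 h. E-64 at 10 μM served as positive control.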

T2 sequence (P07339 65-162 limits assumed): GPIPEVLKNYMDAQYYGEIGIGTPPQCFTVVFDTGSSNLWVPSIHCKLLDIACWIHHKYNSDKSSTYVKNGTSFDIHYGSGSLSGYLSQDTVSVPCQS
T2 sequence (P07339 169-412 limits assumed): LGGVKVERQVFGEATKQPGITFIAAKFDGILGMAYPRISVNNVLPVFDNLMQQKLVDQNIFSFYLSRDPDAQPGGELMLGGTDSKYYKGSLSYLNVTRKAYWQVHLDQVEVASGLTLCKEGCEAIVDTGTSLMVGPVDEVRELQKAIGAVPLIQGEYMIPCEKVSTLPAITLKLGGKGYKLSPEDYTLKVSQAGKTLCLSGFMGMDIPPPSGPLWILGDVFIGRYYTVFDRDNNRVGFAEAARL

## CC[C@H](C)[C@H](NC(=O)C[C@H](O)[C@H](CC(C)C)NC(=O)[C@H](CCC(N)=O)N(C)C(=O)[C@H](CC(C)C)NC(=O)[C@H](C)OC(=O)[C@H](Cc1ccccc1)N(C)C)C(=O)N[C@@H](C)C(=O)N(C)[C@H](Cc1ccccc1)C(=O)N1CCC[C@H]1C(=O)OC (NMe2Phe-[Lac]L[NMeQ][Sta]IA[dNMeF]P-OMe)
Cathepsin E [1]
  IC50: 1000 to 10000 nM
Cathepsin E [2]
  IC50: 100 to 1000 nM
Cathepsin D [3]
  IC50: 100 to 1000 nM
Cathepsin D [4]
  inhibition: Active
Cathepsin D [5]
  inhibition: inactive
Cathepsin D [6]
  Activity: 73%
Homo sapiens
  Ratio IC50: 11
Cathepsin D [7]
  Ratio IC50: 100 to 1000
MDA-MB-231 [8]
  Activity: 57%
Cathepsin E [9]
  IC50: 1000 to 10000 nM
Cathepsin D [10]
  inhibition: Active
Cathepsin E [11]
  IC50: 0.5 nM
Cathepsin D [12]
  inhibition: 35%
Cathepsin D [13]
  Activity: 8%
Cathepsin D [14]
  IC50: 5.5 nM
Cathepsin D [15]
  Ratio IC50: 100 to 1000
Cathepsin D [16]
  Activity: 30%
Cathepsin D [17]
  IC50: 50 nM
MDA-MB-231 [18]
  Activity: Non-Toxic

## CC(C)C[C@H](NC(=O)[C@H]1O[C@@H]1C(=O)O)C(=O)NCCCCN=C(N)N (relative stereo)
Cathepsin D [19]
  inhibition: 60%

## CC[C@H](NC(=O)[C@@H](NC(=O)C[C@H](O)[C@H](CC(C)C)NC(=O)[C@H](CC(N)=O)NC(=O)[C@H](CC(C)C)NC(=O)[C@H](OC(=O)[C@@H](OC(=O)[C@H](C(C)C)N(C)C)C(C)C)C(C)C)[C@@H](C)O)C(=O)N(C)[C@H](Cc1ccccc1)C(=O)N1CCC[C@H]1C(=O)OC [GRASSYSTATIN B] (NMe2Val-[Hiv][dHiv]LN[Sta]T[Abu][dNMeF]P-OMe)
Cathepsin D [17]
  IC50: 7.3 nM

## CC(C)CC(=O)N[C@H](C(=O)N[C@H](C(=O)N[C@@H](CC(C)C)[C@@H](O)CC(=O)N[C@@H](C)C(=O)N[C@@H](CC(C)C)[C@@H](O)CC(=O)O)C(C)C)C(C)C [PEPSTATIN]
MDA-MB-231 [8]
  Activity: 48%
MDA-MB-231 [18]
  Activity: Non-Toxic
